Assay results published in ChEMBL document CHEMBL1127745, “Synthesis, resolution, and SAR of (+/-)-2-amino-N-methyl-alpha-(3-methyl-2-thienyl)benzeneethanamine++ + and related analogs as noncompetitive NMDA antagonists with neuroprotective properties” (J Med Chem, 1994).
pIC50: −log10 of the molar value.

Experiments:
Glutamate NMDA receptor = assay: Inhibition against NMDA receptor by displacement of [3H]TCP binding from rat cortical membranes; format: cell membranes, Membrane
Mus musculus = assay: Effective dose required for 50% inhibition of clonic seizures in mice induced by racemic NMDLA when administered intraperitoneally; format: functional; details: ip
How it was run: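 Swiss Webster mice, 10 per group, dosed ip with drug in distilled water 0.5 h before N-methyl-D,L-aspartic acid 350 mg/kg sc. Each mouse observed 30 min for clonic seizures lasting at least 3 s; protection means no seizure in that time. Controls received vehicle. ED50 taken at time of peak effect from three or more doses, Litchfield-Wilcoxon method.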

Gerbillinae [1] = assay: Carotid artery occlusion-induced hippocampal damage was evaluated 15 min after carotid occlusion 60 mg/kg intraperitoneal dose; format: functional, Hippocampus
How it was run: (§1)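 Male Mongolian gerbils (65-75 g, n = 14-15) under halothane (2.6 vol% induction, 1.2 vol% maintenance in N2:O2 2:1). Forebrain ischemia by bilateral 5-min carotid occlusion with reperfusion. Drug given ip 15 min before or 15 min after occlusion. CA1 cell necrosis rated on a 0-4 scale (0 none to 4 all CA1 cells). Group means compared by t-test.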

Gerbillinae [2] = assay: Carotid artery occlusion-induced hippocampal damage was evaluated 15 min before carotid occlusion at 30 mg/kg intraperitoneal dose.; format: functional, Hippocampus; how it was run: as §1
Gerbillinae [3] = assay: Carotid artery occlusion-induced hippocampal damage was evaluated 15 min before carotid occlusion at 60 mg/kg intraperitoneal dose.; format: functional, Hippocampus; how it was run: as §1
Gerbillinae [4] = assay: Percent reduction of carotid artery occlusion-induced hippocampal damage at 30 mg/kg intraperitoneal dose.; format: functional, Hippocampus; how it was run: as §1
Rattus norvegicus [5] = assay: Percent change in reduction of photochemically induced cerebral focal ischemia in control and treated rat at 1.0 mg/kg intravenous dose; format: functional
How it was run: (§2)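 Male rats (300-350 g) under halothane (3 vol% induction, 1.2 vol% maintenance in O2). Rose Bengal (5 mg in 1 mL) infused through the femoral vein, then thrombotic focal cortical ischemia induced photochemically with light. Drug given iv 30 min after ischemia to groups of 5-7 rats. Infarct volume (mm3) measured by image analysis of cresyl violet-stained 20-µm sections.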

Rattus norvegicus [6] = assay: Percent change in reduction of photochemically induced cerebral focal ischemia in control and treated rat at 20 mg/kg intravenous dose; format: functional; how it was run: as §2
Rattus norvegicus [7] = assay: Percent change in reduction of photochemically induced cerebral focal ischemia in control and treated rat at 3.0 mg/kg intravenous dose; format: functional; how it was run: as §2
Rattus norvegicus [8] = assay: Reduction of photochemically induced cerebral focal ischemia in rat was evaluated 10.0 mg/kg intravenous dose; format: functional; how it was run: as §2
Rattus norvegicus [9] = assay: Reduction of photochemically induced cerebral focal ischemia in rat was evaluated 3.0 mg/kg intravenous dose; format: functional; how it was run: as §2
Rattus norvegicus [10] = assay: Reduction of photochemically induced cerebral focal ischemia in rat was evaluated at 1.0 mg/kg intravenous dose; format: functional; how it was run: as §2
Rattus norvegicus [11] = assay: Reduction of photochemically induced cerebral focal ischemia in rat was evaluated at 20.0 mg/kg intravenous dose; format: functional; how it was run: as §2
Gerbillinae [12] = assay: Carotid artery occlusion-induced hippocampal damage was evaluated by using compound 15 min before carotid occlusion at 5 mg/kg intraperitoneal dose.; format: functional, Hippocampus; how it was run: as §1
Gerbillinae [13] = assay: Carotid artery occlusion-induced hippocampal damage was evaluated by using control 15 min before carotid occlusion at 5 mg/kg intraperitoneal dose.; format: functional, Hippocampus; how it was run: as §1
Gerbillinae [14] = assay: Percent reduction of carotid artery Carotid artery occlusion-induced hippocampal damage at 5 mg/kg intraperitoneal dose.; format: functional, Hippocampus; how it was run: as §1
Rattus norvegicus [15] = assay: Reduction of photochemically induced cerebral focal ischemia in rat was evaluated by using control at 3 mg/kg intravenous dose; format: functional; how it was run: as §2
Rattus norvegicus [16] = assay: Percent change in reduction of photochemically induced cerebral focal ischemia in control and treated rat at 3 mg/kg intravenous dose; format: functional; how it was run: as §2
Rattus norvegicus [17] = assay: Evaluated for reduction of NMDA-induced necrosis volume at 7.0 mg/kg intraperitoneally dose in rats.; format: functional; details: route intraperitoneal
How it was run: (§3)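 Male Sprague-Dawley rats (280-310 g) under chloral hydrate (400 mg/kg ip). Unilateral dorsal hippocampal CA1 lesion made by stereotaxic infusion of NMDA 20 nmol over 5 min. Drugs given sc or ip 1 h before infusion. Brains perfusion-fixed at 7 days and cresyl violet-stained; lesion volume measured by image analysis. n = 4 per group, compared with control by t-test.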

Rattus norvegicus [18] = assay: Evaluated for reduction of NMDA-induced necrosis at 0.7 mg/kg intraperitoneal dose in rats.; format: functional; how it was run: as §3
Rattus norvegicus [19] = assay: Evaluated for reduction of NMDA-induced necrosis at 2.0 mg/kg intraperitoneal dose in rats.; format: functional; how it was run: as §3
Rattus norvegicus [20] = assay: Evaluated for reduction of NMDA-induced necrosis at 7.0 mg/kg intraperitoneal dose in rats.; format: functional; how it was run: as §3
Rattus norvegicus [21] = assay: Reduction of photochemically induced cerebral focal ischemia in rat was evaluated by using compound at 3 mg/kg intravenous dose; format: functional; how it was run: as §2
Rattus norvegicus [22] = assay: Evaluated for reduction of NMDA-induced necrosis volume at 0.7 mg/kg intraperitoneally dose in rats.; format: functional; details: route intraperitoneal; how it was run: as §3
Rattus norvegicus [23] = assay: Evaluated for reduction of NMDA-induced necrosis volume at 2.0 mg/kg intraperitoneally dose in rats.; format: functional; details: route intraperitoneal; how it was run: as §3
Rattus norvegicus [24] = assay: Evaluated for reduction of NMDA-induced necrosis volume at 30 mg/kg subcutaneous dose in rats.; format: functional; how it was run: as §3
Rattus norvegicus [25] = assay: Evaluated for reduction of NMDA-induced necrosis at 100 mg/kg subcutaneous dose in rats.; format: functional; how it was run: as §3
Rattus norvegicus [26] = assay: Evaluated for reduction of NMDA-induced necrosis at 30 mg/kg subcutaneous dose in rats.; format: functional; how it was run: as §3
Rattus norvegicus [27] = assay: Evaluated for reduction of NMDA-induced necrosis volume at 100 mg/kg subcutaneous dose in rats.; format: functional; how it was run: as §3
Gerbillinae [28] = assay: Carotid artery occlusion-induced hippocampal damage was evaluated by using compound 15 min before carotid occlusion at 30 mg/kg intraperitoneal dose.; format: functional, Hippocampus; how it was run: as §1
Rattus norvegicus [29] = assay: Percent change in reduction of photochemically induced cerebral focal ischemia in control and treated rat at 0.3 mg/kg intravenous dose; format: functional; how it was run: as §2
Rattus norvegicus [30] = assay: Reduction of photochemically induced cerebral focal ischemia in rat was evaluated at 0.1 mg/kg intravenous dose; format: functional; how it was run: as §2
Gerbillinae [31] = assay: Carotid artery occlusion-induced hippocampal damage was evaluated 15 min after carotid occlusion 10 mg/kg intraperitoneal dose; format: functional, Hippocampus; how it was run: as §1
Gerbillinae [32] = assay: Carotid artery occlusion-induced hippocampal damage was evaluated 15 min after carotid occlusion 30 mg/kg intraperitoneal dose; format: functional, Hippocampus; how it was run: as §1
Gerbillinae [33] = assay: Carotid artery occlusion-induced hippocampal damage was evaluated 15 min after carotid occlusion 50 mg/kg intraperitoneal dose; format: functional, Hippocampus; how it was run: as §1
Gerbillinae [34] = assay: Carotid artery occlusion-induced hippocampal damage was evaluated by using compound 15 min before carotid occlusion at 30 mg/kg intraperitoneal dose; format: functional, Hippocampus; how it was run: as §1
Gerbillinae [35] = assay: Percent reduction Carotid artery occlusion-induced hippocampal damage at 10 mg/kg intraperitoneal dose.; format: functional, Hippocampus; how it was run: as §1
Gerbillinae [36] = assay: Percent reduction Carotid artery occlusion-induced hippocampal damage at 30 mg/kg intraperitoneal dose.; format: functional, Hippocampus; how it was run: as §1
Gerbillinae [37] = assay: Percent reduction Carotid artery occlusion-induced hippocampal damage at 50 mg/kg intraperitoneal dose.; format: functional, Hippocampus; how it was run: as §1
Rattus norvegicus [38] = assay: Percent change in reduction of photochemically induced cerebral focal ischemia in control and treated rat at 10 mg/kg intravenous dose; format: functional; how it was run: as §2
Rattus norvegicus [39] = assay: Reduction of photochemically induced cerebral focal ischemia in rat was evaluated at 10 mg/kg intravenous dose; format: functional; how it was run: as §2
Rattus norvegicus [40] = assay: Reduction of photochemically induced cerebral focal ischemia in rat was evaluated at 3.0 mg/kg intravenous dose; format: functional; how it was run: as §2
Rattus norvegicus [41] = assay: Reduction of photochemically induced cerebral focal ischemia in rat was evaluated at 0.3 mg/kg intravenous dose; format: functional; how it was run: as §2

Cc1ccsc1C(N)Cc1ccccc1N.Cl (stereo not given)
pIC50 (Glutamate NMDA receptor): 5.40
ED50 (Mus musculus): 19 mg/kg

CNC(Cc1ccc(C(F)(F)F)cc1N)c1sccc1C (stereo not given)
pIC50 (Glutamate NMDA receptor): < 5.00

CNC(Cc1ccccc1N)c1sccc1C.Cl (single isomer, unassigned; (-))
Treated (Gerbillinae [1]): 3.3
Treated (Gerbillinae [2]): 2.8
Treated (Gerbillinae [3]): 0.9
Reduction (Gerbillinae [4]): 32%
pIC50 (Glutamate NMDA receptor): 4.24
Change (Rattus norvegicus [5]): 7%
Change (Rattus norvegicus [6]): 13%
Change (Rattus norvegicus [7]): 6%
Treated (Rattus norvegicus [8]): 93
Treated (Rattus norvegicus [9]): 73
Treated (Rattus norvegicus [10]): 66
Treated (Rattus norvegicus [11]): 79

CNC(Cc1ccc(Cl)cc1N)c1sccc1C.Cl (stereo not given)
pIC50 (Glutamate NMDA receptor): 4.74
ED50 (Mus musculus): ≥ 60 mg/kg

CNC(Cc1ccccc1N)c1ccc(C)s1 (stereo not given)
pIC50 (Glutamate NMDA receptor): 5.28
ED50 (Mus musculus): > 60 mg/kg

CNC(Cc1cc(Br)ccc1N)c1sccc1C (stereo not given)
pIC50 (Glutamate NMDA receptor): 7.35
ED50 (Mus musculus): > 5 mg/kg

C[C@]12N[C@H](Cc3ccccc31)c1ccccc12 [DIZOCILPINE]
Treated (Gerbillinae [12]): 0.8
Control (Gerbillinae [13]): 1.05
Reduction (Gerbillinae [14]): <22%
Control (Rattus norvegicus [15]): 68
Change (Rattus norvegicus [16]): -24%
Volume (Rattus norvegicus [17]): 0.0025 µM
Reduction (Rattus norvegicus [18]): <44%
Reduction (Rattus norvegicus [19]): <94%
Reduction (Rattus norvegicus [20]): <98%
Treated (Rattus norvegicus [21]): 52
Volume (Rattus norvegicus [22]): 0.1 µM
Volume (Rattus norvegicus [23]): 0.01 µM
ED50 (Mus musculus): 0.38 mg/kg

CNC(Cc1ccccc1N)c1cccs1.Cl (stereo not given)
ED50 (Mus musculus): > 60 mg/kg

Cc1ccsc1C(Cc1ccccc1N(C)C)N(C)C (stereo not given)
pIC50 (Glutamate NMDA receptor): 6.48
ED50 (Mus musculus): > 60 mg/kg

CCNC(Cc1ccccc1N)c1sccc1C.Cl (stereo not given)
pIC50 (Glutamate NMDA receptor): 7.37
Volume (Rattus norvegicus [24]): 0.059 µM
Reduction (Rattus norvegicus [25]): 95%
Reduction (Rattus norvegicus [26]): 67%
Volume (Rattus norvegicus [27]): 0.0098 µM
ED50 (Mus musculus): 6.4 mg/kg

CNc1ccccc1CC(NC)c1sccc1C.Cl (stereo not given)
pIC50 (Glutamate NMDA receptor): 5.42
ED50 (Mus musculus): > 60 mg/kg

CNc1ccccc1CC(c1sccc1C)N(C)C (stereo not given)
ED50 (Mus musculus): > 60 mg/kg

CNC(Cc1ccccc1N)c1sccc1C.Cl (stereo in doubt; (+)3a)
Treated (Gerbillinae [28]): 1.5
Reduction (Gerbillinae [4]): 51%
pIC50 (Glutamate NMDA receptor): 6.74
Change (Rattus norvegicus [29]): 13%
Change (Rattus norvegicus [5]): 14%
Treated (Rattus norvegicus [30]): 59
Treated (Rattus norvegicus [10]): 67

CNC(Cc1ccccc1N)c1sccc1C.Cl (stereo in doubt; 3a)
Treated (Gerbillinae [31]): 2.8
Treated (Gerbillinae [32]): 2.13
Treated (Gerbillinae [33]): 2.13
Treated (Gerbillinae [34]): 0.3
Reduction (Gerbillinae [35]): 2%
Reduction (Gerbillinae [36]): 26%
Reduction (Gerbillinae [37]): 18%
Reduction (Gerbillinae [4]): 75%
pIC50 (Glutamate NMDA receptor): 6.46
Change (Rattus norvegicus [29]): 0%
Change (Rattus norvegicus [5]): -27%
Change (Rattus norvegicus [38]): 6%
Change (Rattus norvegicus [16]): -16%
Treated (Rattus norvegicus [10]): 57
Treated (Rattus norvegicus [39]): 86
Treated (Rattus norvegicus [40]): 63
Reduction (Rattus norvegicus [25]): 68%
Volume (Rattus norvegicus [27]): 0.057 µM
Treated (Rattus norvegicus [41]): 72
ED50 (Mus musculus): 27.8 mg/kg

CNC(Cc1cc(Cl)ccc1N)c1sccc1C (stereo not given)
pIC50 (Glutamate NMDA receptor): 7.60
ED50 (Mus musculus): ≥ 30 mg/kg

Cc1ccsc1C(Cc1ccccc1N)N(C)C (stereo not given)
pIC50 (Glutamate NMDA receptor): 6.43
ED50 (Mus musculus): > 60 mg/kg

CCCNC(Cc1ccccc1N)c1sccc1C.Cl (stereo not given)
pIC50 (Glutamate NMDA receptor): 6.89
ED50 (Mus musculus): 14.1 mg/kg

O=C(O)C1CN(CCCP(=O)(O)O)CCN1 (stereo not given)
pIC50 (Glutamate NMDA receptor): < 4.00
